ChEMBL document CHEMBL1142879, “Synthesis and biological evaluation of dialkylsubstituted maleic anhydrides as novel inhibitors of Cdc25 dual specificity phosphatases” (Eur J Med Chem, 2007)

Columns and labels:
[1] = Inhibition of horse liver alkaline phosphatase; parameters: species or system Equus caballus
Method in brief: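 Phosphatase activity was read with p-nitrophenyl phosphate as substrate, following a previously described method.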

[2] = target: T1, M-phase inducer phosphatase 3 (Homo sapiens, UniProt P30307); assay: Inhibition of human GST-Cdc25C expressed in Escherichia coli BL21(DE3)
T1 sequence (P30307 whole entry): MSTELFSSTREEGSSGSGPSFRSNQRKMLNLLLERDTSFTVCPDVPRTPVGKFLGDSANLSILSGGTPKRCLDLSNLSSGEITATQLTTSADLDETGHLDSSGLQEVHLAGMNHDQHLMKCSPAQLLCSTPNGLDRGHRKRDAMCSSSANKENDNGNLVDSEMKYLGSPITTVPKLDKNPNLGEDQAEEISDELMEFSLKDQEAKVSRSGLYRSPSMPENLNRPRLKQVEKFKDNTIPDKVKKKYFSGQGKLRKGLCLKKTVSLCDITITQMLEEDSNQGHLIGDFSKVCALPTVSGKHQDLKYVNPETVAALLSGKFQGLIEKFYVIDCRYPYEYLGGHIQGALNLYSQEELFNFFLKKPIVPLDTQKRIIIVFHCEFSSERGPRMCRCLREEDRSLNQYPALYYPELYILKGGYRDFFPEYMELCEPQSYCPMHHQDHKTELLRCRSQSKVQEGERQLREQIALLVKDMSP
Method in brief: (§1)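 GST fusion proteins (full-length Cdc25A and Cdc25C; Cdc25B catalytic domain) were expressed in E. coli grown with ampicillin and induced with IPTG at OD600 0.4–0.6 for 5 h. They were purified on glutathione-agarose. Activity was measured with p-nitrophenyl phosphate as substrate across a range of inhibitor concentrations. IC50 is the mean ± SD of at least two independent experiments, each with four determinations per concentration.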

[3] = target: T2, M-phase inducer phosphatase 1 (Homo sapiens, UniProt P30304); assay: Inhibition of human GST-Cdc25A expressed in Escherichia coli BL21(DE3); method in brief: as §1
T2 sequence (P30304 whole entry): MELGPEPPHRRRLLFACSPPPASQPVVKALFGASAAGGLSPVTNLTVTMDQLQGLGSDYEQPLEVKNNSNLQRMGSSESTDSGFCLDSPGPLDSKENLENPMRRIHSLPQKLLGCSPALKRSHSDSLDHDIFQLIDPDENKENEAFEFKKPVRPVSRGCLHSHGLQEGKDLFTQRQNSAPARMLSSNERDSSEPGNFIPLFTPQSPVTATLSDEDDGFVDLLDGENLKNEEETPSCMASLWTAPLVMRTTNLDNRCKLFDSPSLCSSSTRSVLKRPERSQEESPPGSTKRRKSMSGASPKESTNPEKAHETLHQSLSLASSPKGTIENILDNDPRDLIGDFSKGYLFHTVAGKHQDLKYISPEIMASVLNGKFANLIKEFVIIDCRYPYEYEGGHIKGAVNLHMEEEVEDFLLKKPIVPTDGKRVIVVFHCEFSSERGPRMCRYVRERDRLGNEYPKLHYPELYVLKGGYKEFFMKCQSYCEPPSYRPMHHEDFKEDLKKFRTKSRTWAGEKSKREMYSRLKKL

[4] = target: T3, M-phase inducer phosphatase 2 (Homo sapiens, UniProt P30305); assay: Inhibition of human GST-Cdc25B expressed in Escherichia coli BL21(DE3); method in brief: as §1
T3 sequence (P30305 whole entry): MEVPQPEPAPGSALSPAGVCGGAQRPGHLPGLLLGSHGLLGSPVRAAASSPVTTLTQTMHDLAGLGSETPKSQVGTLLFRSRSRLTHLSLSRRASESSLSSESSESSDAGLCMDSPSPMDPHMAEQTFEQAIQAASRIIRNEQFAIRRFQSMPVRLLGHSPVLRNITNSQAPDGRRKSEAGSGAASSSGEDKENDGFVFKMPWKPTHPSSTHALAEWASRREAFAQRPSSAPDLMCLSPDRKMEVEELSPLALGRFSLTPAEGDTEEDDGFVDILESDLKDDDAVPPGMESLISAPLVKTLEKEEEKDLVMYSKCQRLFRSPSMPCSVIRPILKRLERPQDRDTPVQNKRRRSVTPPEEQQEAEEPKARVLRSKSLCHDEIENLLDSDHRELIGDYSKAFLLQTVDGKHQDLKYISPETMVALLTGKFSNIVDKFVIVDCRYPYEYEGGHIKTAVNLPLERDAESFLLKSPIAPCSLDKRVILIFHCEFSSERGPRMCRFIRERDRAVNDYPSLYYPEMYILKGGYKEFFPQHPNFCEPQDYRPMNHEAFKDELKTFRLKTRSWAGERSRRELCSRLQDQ

Compound | IC50 [1] [µM] | IC50 [2] [µM] | IC50 [3] [µM] | IC50 [4] [µM]
CCCCCCC1=C(CCC(=O)O)C(=O)OC1=O | > 100 | > 100 | > 100 | > 100
CCCCCCCCC1=C(CCC(=O)O)C(=O)OC1=O | > 100 | > 100 | > 100 | > 100
CCCCCCCCCCC1=C(CCC(=O)O)C(=O)OC1=O | > 100 | 53.9 | 44.4 | 55.2
CCCCCCCCCCCCCC1=C(CCC(=O)O)C(=O)OC1=O | > 100 | 5.7 | 8.1 | 8.7
CCCCCCCCCCCCCCC1=C(CCC(=O)O)C(=O)OC1=O | > 100 | 12.6 | 6.3 | 11.6
CCCCCCCCCCCCCCCCCC1=C(CCC(=O)O)C(=O)OC1=O | > 100 | – | – | –
CCCCCCCC/C=C\CCCCCCCC1=C(CCC(=O)O)C(=O)OC1=O | > 100 | 8.8 | 4.5 | 6.7
CCCCCCCCCC1=C(CCC(=O)O)C(=O)OC1=O | > 100 | > 100 | > 100 | > 100
CCCCCCCCCCCC1=C(CCC(=O)O)C(=O)OC1=O | > 100 | > 100 | 44.3 | 47.7
CCCCCCCCCCCCCCCC1=C(CCC(=O)O)C(=O)OC1=O | > 100 | 8.6 | 4.7 | 7.6
